According to ChEMBL document CHEMBL1157663, “Acyclic nucleoside phosphonates with 5-azacytosine base moiety substituted in C-6 position” (Bioorg Med Chem, 2010):
In brackets after ≈: the same amount, converted by molar mass. Activity calls are given as the source filed them. The calls are words filed in the database; no cut-off is given here.

Columns and labels:
[1] = Cytotoxicity against human CEM cells; type: cell-based; conditions: CEM (CCRF-CEM) cells
[2] = Cytotoxicity against HEL cells; type: cell-based; conditions: human
[3] = tested on: Human alphaherpesvirus 1; test: Antiviral activity against Herpes simplex virus 1 infected in HEL cells; type: functional, organism-based
Procedure, shortened: (§1)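 DNA-virus assay run in human embryonic lung (HEL) cell cultures.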

[4] = tested on: Vero; test: Cytostatic activity against african green monkey Vero cells; type: ADME, cell-based; conditions: chlorocebus sabaeus
[5] = Cytotoxicity against african green monkey Vero cells; type: cell-based; conditions: chlorocebus sabaeus
[6] = tested on: CCRF-CEM; test: Cytostatic activity against human CEM cells; type: cell-based
[7] = tested on: Human immunodeficiency virus 1; test: Antiviral activity against HIV1 infected in human CEM cells; type: functional, organism-based; conditions: CCRF-CEM
Procedure, shortened: (§2)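 Retroviral assay (HIV-1, HIV-2) run in human T-lymphocyte CEM cells.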

[8] = tested on: HEL; test: Cytostatic activity against HEL cells; type: ADME, cell-based; conditions: human
[9] = tested on: Human immunodeficiency virus 2; test: Antiviral activity against HIV2 infected in human CEM cells; type: functional, organism-based; conditions: CCRF-CEM; procedure, shortened: as §2
[10] = tested on: Human alphaherpesvirus 2; test: Antiviral activity against Herpes simplex virus 2 infected in HEL cells; type: functional, organism-based; procedure, shortened: as §1
[11] = tested on: Cowpox virus; test: Ratio of compound EC50 to HPMP-5-azaC EC50 for Cowpox virus infected in HEL cells; type: functional
[12] = tested on: Vaccinia virus; test: Ratio of compound EC50 to HPMP-5-azaC EC50 for Vaccinia virus infected in HEL cells; type: functional, Orthopoxvirus vaccinia
[13] = tested on: Sindbis virus; test: Antiviral activity against Sindbis virus infected in african green monkey Vero cells at 20 ug/ml; type: functional, organism-based
[14] = tested on: Human betaherpesvirus 6; test: Antiviral activity against Human herpesvirus 6; type: functional, organism-based
[15] = tested on: Human betaherpesvirus 5; test: Antiviral activity against Human cytomegalovirus infected in HEL cells; type: functional, organism-based; conditions: Human betaherpesvirus 5, HEL; procedure, shortened: as §1
[16] = tested on: Human alphaherpesvirus 3; test: Antiviral activity against Varicella zoster virus infected in HEL cells; type: functional, organism-based; conditions: Human alphaherpesvirus 3, HEL; procedure, shortened: as §1

SMILES | CC50 [1] [mg/L] | CC50 [2] [mg/L] | Activity [3] | Activity [4] | CC50 [5] [mg/L] | Activity [6] | Activity [7] | Activity [8] | Activity [9] | Activity [10] | Ratio EC50 [11] | Ratio EC50 [12] | Activity [13] | EC50 [14] [mg/L] | EC50 ([3]; Human alphaherpesvirus 1, HEL) [mg/L] | EC50 [15] [mg/L] | EC50 ([10]; Human alphaherpesvirus 2, HEL) [mg/L] | EC50 [16] [mg/L]
Nc1ncnc(=O)n1C[C@@H](CO)OCP(=O)(O)O | > 100 | > 100 | inactive | Non-toxic | > 100 | Non-toxic | inactive | Non-toxic | inactive | inactive |  |  |  |  |  |  |  | 
CCCc1nc(N)nc(=O)n1C[C@@H](CO)OCP(=O)(O)O | > 100 | > 100 | inactive | Non-toxic | > 100 | Non-toxic | inactive | Non-toxic | inactive | inactive | 50 | 50 |  |  |  |  |  | 
CCc1nc(N)nc(=O)n1C[C@@H](CO)OCP(=O)(O)O | > 100 | > 100 | inactive | Non-toxic | > 100 | Non-toxic | inactive | Non-toxic | inactive | inactive | 50 | 50 |  |  |  |  |  | 
CCCCc1nc(N)nc(=O)n1C[C@@H](CO)OCP(=O)(O)O | > 100 | > 100 | inactive | Non-toxic | > 100 | Non-toxic | inactive | Non-toxic | inactive | inactive | 50 | 50 |  |  |  |  |  | 
Nc1nc(-c2ccccc2)n(C[C@@H](CO)OCP(=O)(O)O)c(=O)n1 | > 100 | > 100 | inactive | Non-toxic | > 100 | Non-toxic | inactive | Non-toxic | inactive | inactive | 50 | 50 |  |  |  |  |  | 
Cc1nc(N)n(C[C@@H](CO)OCP(=O)(O)OC(C)C)c(=O)n1 | > 100 | > 100 | inactive | Non-toxic | > 100 | Non-toxic | inactive | Non-toxic | inactive | inactive |  |  | Active |  |  |  |  | 
Cc1nc(N)n(C[C@@H](CO)OCP(=O)(O)O)c(=O)n1 | > 100 | > 100 | inactive | Non-toxic | > 100 | Non-toxic | inactive | Non-toxic | inactive | inactive |  |  | inactive |  |  |  |  | 
CCCCCCCCCCCCCCCCOCCOP1(=O)CO[C@@H](Cn2cnc(N)nc2=O)CO1 (stereo not given in full) | > 100 | > 100 |  | Non-toxic | > 100 | Non-toxic | inactive | Non-toxic | inactive |  |  |  |  | 0.008 (≈ 0.0151 µM) | 0.003 (≈ 0.00565 µM) | ≤ 0.00014 | 0.003 (≈ 0.00565 µM) | ≤ 0.0008
Cc1nc(N)nc(=O)n1C[C@@H](CO)OCP(=O)(O)O | > 100 | > 100 | inactive | Non-toxic | > 100 | Non-toxic | inactive | Non-toxic | inactive | inactive | 50 | 50 |  |  |  |  |  | 
